In ChEMBL document CHEMBL4354813, “Design, Synthesis, and Pharmacological Evaluation of Potent Positive Allosteric Modulators of the Glucagon-like Peptide-1 Receptor (GLP-1R)” (J Med Chem, 2020):
The source made the active and inactive calls. The calls are words filed in the database; no cut-off is given here.

What was measured:
Pancreatic islet [1] = experiment: Inhibition of glucose-stimulated insulin secretion in dispersed GLP-1(-/-) mouse pancreatic islets at 10 uM incubated for 2 hrs by ELISA; type: functional, cell-based
Pancreatic islet [2] = experiment: Inhibition of GLP1(9-36)NH2-mediated glucose-stimulated insulin secretion in dispersed GLP-1(-/-) mouse pancreatic islets at 10 uM incubated for 2 hrs by ELISA; type: functional, cell-based
Rattus norvegicus = organism: Rattus norvegicus; experiment: Inhibition of glucose-stimulated insulin secretion in dispersed rat pancreatic islets at 10 uM incubated for 2 hrs by ELISA; type: functional
Summary of the method: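 Dispersed islets from male Sprague Dawley rats (collagenase digestion, Histopaque purification, Accutase dispersal, cultured up to 4 days). Pre-incubated 1 h in Krebs-Ringer with 5.6 mM glucose, then 2 h at 37 °C with 15 mM glucose, ±10 nM GLP1(9-36)NH2, ±compound 10 µM, DMSO vehicle; insulin by HTRF ELISA as % of total, n-fold vs control; N≥9.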

Mus musculus = experiment: Suppression of blood glucose concentration in GLP-1R (-/-) C57Bl/6J mouse model at 30 mg/kg, po dosed 1 hrs before test and treated with 60 mg/kg, po OATP/MRP2 inhibitor rifampicin 2.5 hrs prior to oral glucose-tolerance test; type: functional, organism-based
Summary of the method: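 GLP-1R-/- male mice aged 10 weeks, n=6, fasted overnight. Rifampicin 60 mg/kg p.o. 2.5 h before the oGTT, compound p.o. 1 h before, with or without GLP1(9-36)NH2 i.p. 15 min before. Glucose 2 g/kg orally. Tail-vein blood glucose by glucometer at 0, 15, 30, 60 and 90 min.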

OATP1B3 = biological target: T1, OATP1B3 (Homo sapiens, UniProt Q9NPD5); experiment: Substrate activity at human OATP1B3 expressed in HEK293 cells assessed as increase in compound uptake at 1 uM incubated up to 15 mins LC-MS/MS analysis relative to control relative to control; type: ADME, cell-based; details: HEK293 cells expressing human OATP1B3, read-out: FC
T1 sequence (Q9NPD5 whole entry): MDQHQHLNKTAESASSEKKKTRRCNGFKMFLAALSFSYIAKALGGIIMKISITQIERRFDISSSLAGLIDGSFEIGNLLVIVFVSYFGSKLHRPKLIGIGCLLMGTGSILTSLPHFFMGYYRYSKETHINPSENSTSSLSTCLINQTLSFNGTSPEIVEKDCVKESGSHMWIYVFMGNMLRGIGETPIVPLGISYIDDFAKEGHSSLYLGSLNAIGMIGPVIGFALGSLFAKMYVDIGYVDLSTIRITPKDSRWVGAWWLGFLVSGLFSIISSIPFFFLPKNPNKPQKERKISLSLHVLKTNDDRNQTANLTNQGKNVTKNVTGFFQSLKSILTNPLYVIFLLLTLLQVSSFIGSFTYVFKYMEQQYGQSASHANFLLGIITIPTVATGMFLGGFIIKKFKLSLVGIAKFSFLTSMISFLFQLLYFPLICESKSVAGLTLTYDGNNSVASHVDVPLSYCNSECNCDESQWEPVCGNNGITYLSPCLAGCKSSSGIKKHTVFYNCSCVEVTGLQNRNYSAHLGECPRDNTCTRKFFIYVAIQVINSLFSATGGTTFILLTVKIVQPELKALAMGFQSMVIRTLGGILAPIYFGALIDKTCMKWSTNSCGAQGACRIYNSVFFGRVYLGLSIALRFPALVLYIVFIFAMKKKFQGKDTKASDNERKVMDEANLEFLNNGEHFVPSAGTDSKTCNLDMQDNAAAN
Summary of the method: (§1)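 HEK-TR cells overexpressing hOATP1B1 or hOATP1B3, run in parallel with control HEK-TR cells, seeded at 1 x 10⁵ cells/well one day before. Time-dependent uptake of 1 μM compound in HBSS at 37 °C, quadruplicates. Uptake stopped with ice-cold buffer, cells washed, lysed and quantified by LC-MS/MS. Uptake ratio calculated against the control cells.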

[3] = Cmax in Wistar rat at 10 mg/kg, po administered as single dose measured up to 24 hrs ESI-LC/MS-MS analysis; type: ADME, organism-based; set-up: dose 10 mg/kg, route oral; details: in vivo
Summary of the method: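 Single dose of compound: 3 mg/kg i.v. in solution (75% water : 25% of 75% Glycoferol/25% Cremophor) or 10 mg/kg p.o. as wet-milled suspension (0.6% methylcellulose, 0.5% Tween 80 in water); male Wistar rats n=3 per route, female C57Bl6 mice n=24 per route. Plasma sampled 0.25–24 h (p.o.), 0.083–24 h (i.v.); heparinized plasma, acetonitrile precipitation, ESI-LC/MS-MS (LOQ 1 ng/mL rat, 5 ng/mL mouse); noncompartmental analysis, linear trapezoidal.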

[4] = biological target: T2, Solute carrier organic anion transporter family member 1B1 (Homo sapiens, UniProt Q9Y6L6); experiment: Substrate activity at human OATP1B1 expressed in HEK293 cells assessed as increase in compound uptake at 1 uM LC-MS/MS analysis; type: ADME, cell-based; details: hek293, 1 µM, TDE = time-dependent effect; summary of the method: as §1
T2 sequence (Q9Y6L6 whole entry): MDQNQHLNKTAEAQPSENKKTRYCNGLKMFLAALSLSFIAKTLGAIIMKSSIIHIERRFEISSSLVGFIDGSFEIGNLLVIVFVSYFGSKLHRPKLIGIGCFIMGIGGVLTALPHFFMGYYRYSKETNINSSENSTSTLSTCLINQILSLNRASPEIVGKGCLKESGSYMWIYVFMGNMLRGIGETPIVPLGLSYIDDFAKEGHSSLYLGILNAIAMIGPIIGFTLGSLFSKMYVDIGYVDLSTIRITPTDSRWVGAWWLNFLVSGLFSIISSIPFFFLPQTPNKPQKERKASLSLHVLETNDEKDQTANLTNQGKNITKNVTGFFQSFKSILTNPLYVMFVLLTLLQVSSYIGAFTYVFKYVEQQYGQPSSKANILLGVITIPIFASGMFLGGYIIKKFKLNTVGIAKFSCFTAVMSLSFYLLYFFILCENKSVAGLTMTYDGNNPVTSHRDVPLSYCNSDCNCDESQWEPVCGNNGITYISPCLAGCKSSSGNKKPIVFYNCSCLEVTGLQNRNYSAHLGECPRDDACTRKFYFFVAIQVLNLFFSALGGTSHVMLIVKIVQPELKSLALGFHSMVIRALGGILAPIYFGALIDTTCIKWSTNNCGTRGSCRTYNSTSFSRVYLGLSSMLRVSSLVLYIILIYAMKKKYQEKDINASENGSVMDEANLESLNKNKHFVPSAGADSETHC

[5] = Clearance in human hepatocytes assessed per million cells by LC-MS/MS analysis; type: ADME, cell-based, Hepatocyte
Summary of the method: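 Intrinsic clearance in primary human hepatocytes ([…] as printed) or mouse hepatocytes, compound 0.5–5 µM; quinidine or ketoconazole added to define CYP2D6/CYP3A4 contribution; LC-MS/MS analysis.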

[6] = biological target: Voltage-gated inwardly rectifying potassium channel KCNH2 (Homo sapiens, UniProt Q12809); experiment: Inhibition of human ERG by patch clamp assay
[7] = Clearance in Wistar rat at 3 mg/kg, iv administered as single dose measured up to 24 hrs ESI-LC/MS-MS analysis; details: in vivo
[8] = Permeability from apical and basolateral in human Caco2/TC7 cells at pH 7.4 in presence of 0.5% BSA; type: ADME, cell-based; details: caco2/tc7, pH 7.4

Sequence of Voltage-gated inwardly rectifying potassium channel KCNH2 (Q12809 whole entry): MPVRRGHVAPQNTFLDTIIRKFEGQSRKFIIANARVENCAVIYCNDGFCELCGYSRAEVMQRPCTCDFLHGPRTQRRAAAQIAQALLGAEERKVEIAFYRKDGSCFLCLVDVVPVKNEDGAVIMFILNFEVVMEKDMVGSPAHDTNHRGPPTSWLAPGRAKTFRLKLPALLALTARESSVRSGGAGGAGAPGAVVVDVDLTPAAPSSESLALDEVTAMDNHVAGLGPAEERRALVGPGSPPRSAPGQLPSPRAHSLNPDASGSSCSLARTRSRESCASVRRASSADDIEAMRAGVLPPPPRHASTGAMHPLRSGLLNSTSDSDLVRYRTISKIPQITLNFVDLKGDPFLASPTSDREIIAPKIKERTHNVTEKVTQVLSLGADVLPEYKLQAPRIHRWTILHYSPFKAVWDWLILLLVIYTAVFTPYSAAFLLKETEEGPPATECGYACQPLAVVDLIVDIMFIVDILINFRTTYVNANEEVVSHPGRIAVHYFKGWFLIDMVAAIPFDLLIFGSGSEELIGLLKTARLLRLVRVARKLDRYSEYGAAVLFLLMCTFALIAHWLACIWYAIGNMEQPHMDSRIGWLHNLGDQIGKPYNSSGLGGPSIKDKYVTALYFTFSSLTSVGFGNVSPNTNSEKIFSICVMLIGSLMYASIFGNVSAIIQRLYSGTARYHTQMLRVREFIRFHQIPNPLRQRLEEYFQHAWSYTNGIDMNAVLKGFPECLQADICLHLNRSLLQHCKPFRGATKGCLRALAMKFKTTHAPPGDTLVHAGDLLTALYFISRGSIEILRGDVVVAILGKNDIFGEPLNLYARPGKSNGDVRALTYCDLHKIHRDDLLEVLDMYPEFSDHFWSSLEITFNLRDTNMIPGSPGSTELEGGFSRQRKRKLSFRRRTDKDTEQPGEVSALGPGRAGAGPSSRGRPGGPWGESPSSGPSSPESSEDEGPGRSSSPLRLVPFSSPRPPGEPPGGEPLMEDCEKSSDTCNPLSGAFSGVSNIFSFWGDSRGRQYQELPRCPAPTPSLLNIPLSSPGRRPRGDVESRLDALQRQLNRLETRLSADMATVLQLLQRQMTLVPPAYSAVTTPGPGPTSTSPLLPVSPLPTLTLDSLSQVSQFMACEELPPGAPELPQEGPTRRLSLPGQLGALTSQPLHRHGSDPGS

uptake ratio at 0.25 h, 1 µM (OATP1B3) | Cmax [3] | Activity [4] | CLH [5] | CL [7] | permeability [8] | Compound | inhibition (Pancreatic islet [1]) | inhibition (Pancreatic islet [2]) | inhibition (Rattus norvegicus) | Activity (Mus musculus) | IC50 [6]
 |  |  |  |  |  | CC(O)CCN1C[C@H]2c3c(c4ccccc4n3C(=O)OC(C)(C)C)C[C@@H](C1=O)N2C(=O)CC1CCC(F)(F)CC1 (stereo partly specified) | Active | Active |  |  | 
6 to 22 | 106 ng/mL | Tde | 0.184 mL/h/10^6 cells | 118 mL/min/kg | 0.18 ×10⁻⁷ cm/s | CC(C)(C)OC(=O)n1c2c(c3ccccc31)C[C@H]1C(=O)N3C[C@@H](CC(=O)O)C[C@H]3[C@@H]2N1C(=O)CC1CCC(F)(F)CC1 |  |  | inactive | inactive | > 30 µM
